# Screening results (PubChem BioAssay)
# Compounds with a hit are over-represented: about 2.3% of the library has one in this group of screens.
# TRPC4 potent – TRPC4 (mouse) allosteric potentiation; Q9QUQ5; HEK293 TRPC4beta/mu-opioid, DAMGO EC20, Fluo-4 Ca2+ flux; hits give high values; B-score at 10 µM; 310,000 compounds, 0.42% hits; AID 2227;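 active means B-score of calcium response area above 5 SD of library B-scores, with initial fluorescence ratio within 5 SD of library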;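 further: B-score of integrated fluorescence ratio over time as area under calcium response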
# TRPC6 inhibitor – inhibitors of mouse TRPC6 channel; AID 2553; B-score at 10 µM; 310,000 compounds, 1.1% hits; Q61143; HEK293-TRPC6, membrane potential dye, ACh-evoked depolarization; hits give low values;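 active means B-score under library mean minus 3 SD, initial fluorescence not abnormally high, positive integrated signal ratio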;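 further: B-score derived from integrated fluorescence ratio over the kinetic read; more negative B-score means stronger inhibition of depolarization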
# Target sequence (Q61143 whole entry, looked up): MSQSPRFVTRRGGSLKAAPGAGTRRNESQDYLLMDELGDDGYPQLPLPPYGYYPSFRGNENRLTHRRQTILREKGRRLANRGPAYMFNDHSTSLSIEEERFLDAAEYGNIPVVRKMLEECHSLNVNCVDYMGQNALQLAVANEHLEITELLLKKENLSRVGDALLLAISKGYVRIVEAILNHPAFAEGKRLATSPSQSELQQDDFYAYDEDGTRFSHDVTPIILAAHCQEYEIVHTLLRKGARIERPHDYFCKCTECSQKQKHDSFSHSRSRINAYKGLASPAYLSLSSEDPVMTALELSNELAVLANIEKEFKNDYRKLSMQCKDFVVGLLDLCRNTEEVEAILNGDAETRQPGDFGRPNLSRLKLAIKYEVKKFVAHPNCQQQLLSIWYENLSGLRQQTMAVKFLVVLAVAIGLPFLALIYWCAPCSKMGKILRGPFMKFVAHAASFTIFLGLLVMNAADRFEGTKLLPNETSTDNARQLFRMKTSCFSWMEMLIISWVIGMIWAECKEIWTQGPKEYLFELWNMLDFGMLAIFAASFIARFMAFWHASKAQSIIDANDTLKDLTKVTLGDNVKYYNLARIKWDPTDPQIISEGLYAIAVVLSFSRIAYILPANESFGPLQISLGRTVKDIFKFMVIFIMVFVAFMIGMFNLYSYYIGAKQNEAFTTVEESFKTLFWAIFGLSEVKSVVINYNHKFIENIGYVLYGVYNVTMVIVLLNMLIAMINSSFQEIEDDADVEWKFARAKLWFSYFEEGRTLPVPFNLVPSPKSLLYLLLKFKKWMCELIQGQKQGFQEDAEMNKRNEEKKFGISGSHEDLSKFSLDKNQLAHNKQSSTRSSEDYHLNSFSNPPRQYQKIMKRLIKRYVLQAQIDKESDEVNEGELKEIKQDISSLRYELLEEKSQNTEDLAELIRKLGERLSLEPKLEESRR
# TRPC4 block – inhibitors of mouse TRPC4 channel | HEK293 TRPC4beta/mu-opioid, DAMGO-evoked Fluo4 calcium flux; hits give low values | B-score at 10 µM | 300,000 compounds, 0.39% hits;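 active means B-score over 3 SD under the library average, no early fluorescence shift, positive overall ratio signal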
#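 Material: HEK293 cells with stable TRPC4beta plus mu-opioid receptor expression / Probe or stimulus: DAMGO in two steps, submaximal then maximal / Compound: single concentration per test compound / Technique: kinetic Fluo4 fluorescence imaging of calcium influx / Read-out: per-well B score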
# TRPC4 agonist – opens the mouse TRPC4 cation channel; B-score at 10 µM; Q9QUQ5; HEK293 TRPC4beta/mu-opioid, Fluo4 calcium fluorescence; hits give high values; 310,000 compounds, 0.49% hits;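 active means B-score above 5 SD of library B-scores, and initial fluorescence ratio not above library mean plus 5 SD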;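 further: positive B-score marks a calcium rise read as TRPC4 activation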
#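 System: HEK293 cells stably co-expressing mouse TRPC4beta and mu-opioid receptor; Schedule: Fluo4 dye loading 45 min at room temperature, 110 s recording; Detection: Fluo4 fluorescence, kinetic; Evaluation: B-scored integrated calcium fluorescence ratio; Controls: buffer (low) and maximal DAMGO (high).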
# TRPC6 activator – activates the mouse TRPC6 cation channel; Q61143; HEK293-TRPC6 membrane potential dye fluorescence; hits give high values; B-score at 10 µM; 310,000 compounds, 0.13% hits; AID 2550;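 active means B-score of the integrated fluorescence ratio above library mean plus 3 SD, and starting fluorescence ratio within library mean plus 5 SD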;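 further: higher score means more depolarization so channel activation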
# TRPC4 spec 2 – mouse TRPC4 off-target activity of TRPC6 inhibitors, second screen; shares compounds with TRPC6 inhibitor; HEK293 TRPC4/MOR, membrane potential dye fluorescence; channel activated by saturating DAMGO dose; inhibition, % at 10 µM; 920 compounds, 42% hits; AID 2776;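 active means compounds whose fluorescence signal differed from control wells by over 3 SD, either direction, in both duplicate plates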
# TRPC4 spec – selectivity of TRPC6 inhibitors: effect on mouse TRPC4 | 920 compounds, 61% hits | HEK293 TRPC4/mu-opioid, membrane potential fluorescence | shares compounds with TRPC6 inhibitor | activity change, negative = inhibition, % at 10 µM | AID 2777;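 active means rise or fall in signal beyond 3 SD of buffer-only wells in both replicate plates, either sign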;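 further: integrated kinetic ratio of fluorescence range over baseline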
# HEK293 MPD ctr 2-1 – second counter-screen for TRPC6 inhibitors: parental HEK293 cells | shares compounds with TRPC6 inhibitor | parental HEK293 membrane potential dye fluorescence; maximal acetylcholine challenge after compound addition | signal change vs control, % at 10 µM | 920 compounds, 31% hits | AID 2779;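 active means membrane potential signal moving either way by over 3 SD of the maximum-effect control, in both duplicate plates, meaning non-specific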
# HEK293 MPD ctr-1 – parental HEK293 nonspecific activity of TRPC6 inhibitors; AID 2780; membrane potential signal change, % at 10 µM; 920 compounds, 60% hits; parental HEK293 membrane potential dye fluorescence; shares compounds with TRPC6 inhibitor;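 active means membrane potential signal shifting up or down by more than 3 SD of buffer-only wells, on both duplicate plates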
# HEK293 MPD ctr-2 – counter-screen for TRPC6 modulators: effect in parental HEK293 cells; membrane potential dye fluorescence; shares compounds with TRPC6 inhibitor; 2,400 compounds, 51% hits; membrane potential signal change, % at 10 µM;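 active means membrane potential signal moves up or down beyond 5 SD from buffer-only wells, on both duplicate plates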
# HEK293 MPD ctr 2-2 – second counter-screen for TRPC6 modulators: effect in parental HEK293 cells | shares compounds with TRPC6 inhibitor | membrane potential dye fluorescence; after compound, maximal acetylcholine stimulation | inhibition, % at 10 µM | 2,400 compounds, 14% hits | AID 488926;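 active means membrane potential signal drops by more than 5 SD from the mean control signal, in both duplicate plates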;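 further: plate controls were acetylcholine ECmax control wells for no effect and buffer only wells for full effect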
# TRPC4/MOR mod – selectivity of TRPC6 modulators against mouse TRPC4. 2,400 compounds, 69% hits. AID 488927. shares compounds with TRPC6 inhibitor. percent change from control (negative = decrease, positive = increase), % at 10 µM. HEK293 TRPC4/mu-opioid, membrane potential fluorescence;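 active means membrane potential signal moved up or down beyond 5 SD of buffer control wells, in both duplicate plates, actives on both sides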;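 further: plate controls were assay buffer wells for no effect and DAMGO maximal-effect wells for full effect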
# TRPC4/MOR inh 2 – mouse TRPC4 off-target activity of TRPC6 modulators, second screen; shares compounds with TRPC6 inhibitor; HEK293 TRPC4/mu-opioid, membrane potential dye fluorescence; stimulated with maximal-effect DAMGO; inhibition, % at 10 µM; 2,400 compounds, 55% hits; AID 488928;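 active means drop in membrane potential signal beyond 5 SD of the control wells in both duplicate plates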;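 further: TRPC4 counter screen for TRPC6 hits run under conditions tuned for TRPC6 not TRPC4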
# TRPC6 block conf – mouse TRPC6 inhibitor confirmation; shares compounds with TRPC6 inhibitor; HEK293-TRPC6, membrane potential dye, ACh-evoked depolarization; inhibition, % at 10 µM; 3,300 compounds, 43% hits; AID 488960;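 active means fluorescence ratio falls more than 5 SD below the full-stimulation control mean, in both duplicate runs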;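 further: integrated fluorescence ratio of peak minus minimum over baseline after agonist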
# TRPC6 act conf – mouse TRPC6 activator confirmation; shares compounds with TRPC6 inhibitor; HEK293-TRPC6 membrane potential dye fluorescence, FDSS; activation, % at 10 µM; 2,800 compounds, 11% hits;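 active means ratio signal rise beyond 5 SD above unstimulated control wells' mean, seen in both duplicate runs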;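 further: plate controls were buffer EC0 wells for no effect and acetylcholine ECmax response for full effect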
# * = called active by the depositor; i = inactive; x = no result given; ! = not active in a repeat.
SMILES,TRPC4 potent,TRPC6 inhibitor,TRPC4 block,TRPC4 agonist,TRPC6 activator,HEK293 MPD ctr-2,HEK293 MPD ctr 2-2,TRPC4/MOR mod,TRPC4/MOR inh 2,TRPC6 block conf,TRPC6 act conf,others
O=c1cc(C(F)(F)F)[nH]c(=S)n1-c1ccccc1,i,i,i,i,i,x,x,x,x,x,x,
COc1cc2c(cc1OC)-c1cc3ccc4c(c3c[n+]1CC2)OCO4,i,-7.4*,i,i,i,i,91%*,-194%*,37%*,46%*,i,
N=c1c(C(=O)NC2CCCCC2)cc2c(=O)n3ccccc3nc2n1Cc1cccnc1,i,-5.5*,i,i,i,-84%*,i,-24%*,30%*,36%*,i,
CC(C)NC(=O)c1cc(=O)n(C)c(=O)n1C,i,i,i,i,i,x,x,x,x,x,x,
COc1ccc(-c2cc(=O)c3ccccc3o2)cc1,i,i,i,i,i,x,x,x,x,x,x,
CC(C)Cc1ccc(C2=CSC3=NCCN23)cc1,i,-5.8*,i,i,i,94%*,i,i,55%*,48%*,x,
O=c1c2ccccc2[nH]c(=S)n1-c1cccc(S(=O)(=O)N2CCCC2)c1,i,i,i,i,i,x,x,x,x,x,x,
CCc1nc(Nc2ccncc2)c2oc3ccccc3c2n1,i,-5.7*,i,i,i,i,76%*,-8.0%*,i,i,i,
O=C1CSC(c2c(F)cccc2Cl)N1c1cccc(F)c1 (stereo unspecified),i,-5.1*,i,i,i,i,i,12%*,i,i,i,
OCCC1CN(Cc2ccc(F)cc2)CCN1CCc1ccccc1 (stereo unspecified),i,i,i,i,i,x,x,x,x,x,x,
COc1ccc(-c2csc(N(CCCN(C)C)C(=O)c3ccccc3Cl)n2)cc1,i,-7.9*,i,i,i,x,x,x,x,59%*,i,TRPC4 spec 2=37%*;TRPC4 spec=i;HEK293 MPD ctr 2-1=i;HEK293 MPD ctr-1=i
O=C(OCC(=O)c1c[nH]c2ccccc12)c1cc(Br)ccc1O,i,i,i,i,i,x,x,x,x,x,x,
Cc1cc(C)nc(NNC(=O)c2ccccc2O)n1,i,i,i,i,i,x,x,x,x,x,x,
COc1ccc(C2N(c3ccccc3)C(=S)N3CCCN23)cc1 (stereo unspecified),i,i,i,i,i,x,x,x,x,x,x,
CCN(CC)Cc1cc(Nc2ccnc3cc(Cl)ccc23)ccc1O,i,-5.7*!,i,i,i,-184%*,i,-34%*,52%*,i,i,
CCOC(=O)C1CCN(C(=O)C(C)c2ccc([N+](=O)[O-])cc2)CC1 (stereo unspecified),i,-5*,i,i,i,i,i,12%*,i,i,x,
COC(=O)c1ccc(Cl)cc1N(Cc1c(F)cccc1Cl)S(C)(=O)=O,i,-5.3*,i,65*,i,303%*,113%*,44%*,38%*,i,x,
CC(C)(C)c1cc[n+](-c2[nH]c(=O)sc2/C=N/N=C(\[O-])c2cccnc2)cc1,i,i,i,i,i,x,x,x,x,x,x,
CCN(CC)CCN1C(=O)c2cccc3cc(N)cc(c23)C1=O,i,-5.5*,i,i,i,531%*,i,-32%*,61%*,48%*,i,
Fc1ccc(CCNC(=S)Nc2ccc(F)c(Cl)c2)cc1,i,i,i,i,i,x,x,x,x,x,x,
CCOC(=O)N1CCN(C(=O)c2ccccc2Oc2ccccc2)CC1,i,-6.1*,i,i,i,94%*,i,26%*,i,67%*,x,
CC(C)(C)C1CCC(=O)N(CCSc2ccccc2)CC1 (stereo unspecified),i,-5.2*,i,i,i,190%*,i,44%*,i,i,x,
CN(C)c1ccc2c(c1)OC(N)=C(C#N)C2c1cccc(F)c1 (stereo unspecified),i,i,i,56*,12*,413%*,i,30%*,45%*,i,44%*,
CN(C)CCC(Oc1ccccc1OCc1ccccc1)c1ccccc1 (stereo unspecified),i,-5.9*,i,i,i,257%*,i,49%*,85%*,44%*,x,
Cn1cc(C(=O)c2ccc(Cl)cc2Cl)cc1C(=O)N/N=C(\N)COc1cccc(C(F)(F)F)c1,i,i,i,i,i,x,x,x,x,x,x,
CN(C(=O)c1ccc(Br)o1)C1CCCCC1,i,i,i,i,i,x,x,x,x,x,x,
CCN(CC)CC(=O)Nc1ccc(/C(C)=N/NC2=NCCN2)cc1,i,-8*,i,i,i,x,x,x,x,i,i,TRPC4 spec 2=i;TRPC4 spec=-12%*;HEK293 MPD ctr 2-1=i;HEK293 MPD ctr-1=i
S=c1[nH]nc(Cc2ccc(Cl)cc2)o1,i,i,i,i,i,x,x,x,x,x,x,
COc1ccc2c(Cl)c(C(=O)NN3CCN(C)CC3)sc2c1,i,i,i,i,i,x,x,x,x,x,x,
Cc1ccc(OCCCCNC2CCCC(C)C2C)c(C)c1 (stereo unspecified),i,-5.7*,i,i,13*,348%*,i,102%*,51%*,i,119%*,
